≈ marks a conversion by molar mass, not a printed value.
What was measured:
[1] = system: Enterococcus faecium; assay: Minimum inhibitory concentration of the orally administered compound evaluated against vancomycin resistant Enterococci faecium D3HM4 strain in mice; format: functional
[2] = Tested for half life at the dose of 10 mg/kg when administered intravenously; format: ADME, organism-based; design: dose 10 mg/kg, route intravenous; conditions: mouse, in vivo, iv
In short: (§1)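 Mouse pharmacokinetics used 10 mg/kg given IV and PO. Tmax and Cmax (µg/ml) come from oral dosing, half-life is in hours, and oral bioavailability is F%.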

[3] = system: Mus musculus; assay: Protective dose of orally administered compound against intraperitoneally-induced septicaemia model (vancomycin resistant Enterococci faecium D3HM4 strain ) in murine; format: functional; conditions: po, read-out: PD50
In short: (§2)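 Mice infected intraperitoneally to induce septicaemia, then given the compound by mouth. PD50 was calculated by the probit method.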

[4] = system: Staphylococcus sp.; assay: Minimum inhibitory concentration evaluated against Staphylococcus species [91]*; format: functional
In short: (§3)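 Two-fold agar dilution MIC, in µg/mL, against Staphylococcus panels grouped by resistance phenotype (oxacillin and/or ofloxacin resistant). Per-panel values are reported as the geometric mean and MIC90 across strains; the strain count per panel is given in brackets.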

[5] = system: Mus musculus; assay: Protective dose of orally administered compound against intraperitoneally-induced septicaemia model (vancomycin resistant Enterococci faecium D3HM3 strain ) in murine; format: functional; conditions: po, read-out: PD50
In short: (§4)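 PD50 was measured in a murine septicaemia model, with infection induced intraperitoneally with the named Gram-positive strain. Test compound was given orally and the PD50 was calculated by the probit method.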

[6] = system: Streptococcus pyogenes; assay: Tested for in vitro antibacterial activity against Streptococcus pyogenes O2A1UC1 phenotype; format: functional
[7] = Tested for Cmax value at the dose of 10 mg/kg when administered perorally in mouse; format: ADME, organism-based; design: dose 10 mg/kg, route oral; conditions: in vivo, po; in short: as §1
[8] = system: Enterococcus faecium; assay: Tested for in vitro antibacterial activity against Enterococcus faecium 02D31P2 vancomycin teicoplanin erythromycin resistance phenotype; format: functional
[9] = system: Streptococcus sp.; assay: Minimum inhibitory concentration evaluated against Streptococci species (viridans) [25]*; format: functional
[10] = system: Staphylococcus sp.; assay: Minimum inhibitory concentration evaluated against Staphylococcus species resistant to ofloxacin [59]*; format: functional; in short: as §3
[11] = Tested for Tmax value at the dose of 10 mg/kg when administered perorally in mouse; format: ADME, organism-based; design: dose 10 mg/kg, route oral; conditions: in vivo, po; in short: as §1
[12] = system: Mus musculus; assay: Protective dose of orally administered compound against intraperitoneally-induced septicaemia model (Streptococcus agalactiae B1HT3 strain) in murine; conditions: po, read-out: PD50
[13] = system: Staphylococcus aureus; assay: Minimum inhibitory concentration of the orally administered compound evaluated against Staphylococcus aureus HT-17 strain in mice; format: functional
[14] = system: Enterococcus; assay: Minimum inhibitory concentration evaluated against enterococci species susceptible to vancomycin [26]*; format: functional
[15] = system: Streptococcus pyogenes; assay: Minimum inhibitory concentration of the orally administered compound evaluated against Streptococcus pyogenes A1UC1 strain in mice
[16] = system: Mus musculus; assay: Protective dose of orally administered compound against intraperitoneally-induced septicaemia model (Streptococcus pneumoniae PW3 strain) in murine; conditions: po, read-out: PD50
[17] = system: Staphylococcus sp.; assay: Minimum inhibitory concentration evaluated against Staphylococcus species resistant to oxacillin [66]*; format: functional; in short: as §3
[18] = system: Staphylococcus sp.; assay: Minimum inhibitory concentration evaluated against Staphylococcus species resistant to oxacillin and ofloxacin [47]*; format: functional; in short: as §3
[19] = system: Mus musculus; assay: Protective dose of orally administered compound against intraperitoneally-induced septicaemia model (Enterococci faecalis D2HT6 strain) in murine; format: functional; conditions: po, read-out: PD50; in short: as §4
[20] = system: Staphylococcus aureus; assay: Minimum inhibitory concentration of the orally administered compound evaluated against Staphylococcus aureus GO3 strain in mice; format: functional
[21] = system: Enterococcus faecium; assay: Minimum inhibitory concentration of the orally administered compound evaluated against vancomycin resistant Enterococci faecium D3AP9 strain in mice; format: functional
[22] = Minimum inhibitory concentration evaluated against pneumococci resistant to penicillin [29]*; format: functional
[23] = system: Streptococcus sp.; assay: In vitro anti-streptococcal activity against Streptococci species (viridans) [25]* expressed as geometric mean; format: functional
[24] = system: Staphylococcus sp.; assay: In vitro anti-staphylococcal activity against Staphylococcus species resistant to oxacillin [66]* expressed as geometric mean; format: functional; in short: as §3
[25] = system: Enterococcus faecium; assay: Minimum inhibitory concentration of the orally administered compound evaluated against vancomycin resistant Enterococci faecium D3HT12 strain in mice; format: functional
[26] = system: Mus musculus; assay: Protective dose of orally administered compound against intraperitoneally-induced septicaemia model (Staphylococcus aureus GR56 strain resistant to oxacillin) in murine; format: functional; conditions: po, read-out: PD50; in short: as §4
[27] = system: Enterococcus; assay: In vitro anti-enterococcal activity against enterococci species susceptible to vancomycin [26]* expressed as geometric mean; format: functional
[28] = system: Enterococcus; assay: In vitro anti-enterococcal activity against enterococci species resistant to vancomycin and teicoplanin [17]* expressed as geometric mean; format: functional
[29] = Minimum inhibitory concentration of the orally administered compound evaluated against […] PW3 strain in mice; format: functional
[30] = system: Mus musculus; assay: Protective dose of orally administered compound against intraperitoneally-induced septicaemia model (vancomycin resistant Enterococci faecium D3HT12 strain ) in murine; format: functional; conditions: po, read-out: PD50; in short: as §2
[31] = system: Staphylococcus aureus; assay: Tested for in vitro antibacterial activity against Staphylococcus aureus 011 HT3 phenotype; format: functional
[32] = system: Staphylococcus sp.; assay: In vitro anti-staphylococcal activity against Staphylococcus species resistant to oxacillin and ofloxacin[47]* expressed as geometric mean; format: functional; in short: as §3
[33] = system: Enterococcus faecium; assay: Minimum inhibitory concentration of the orally administered compound evaluated against vancomycin resistant Enterococci faecium D3HM3 strain in mice; format: functional
[34] = system: Enterococcus faecium; assay: Minimum inhibitory concentration of the orally administered compound evaluated against Enterococci faecium D3HT7 strain in mice; format: functional
[35] = system: Mus musculus; assay: Protective dose of orally administered compound against intraperitoneally-induced septicaemia model (Staphylococcus aureus GO3 strain) in murine; format: functional; conditions: po, read-out: PD50; in short: as §4
[36] = system: Staphylococcus aureus; assay: Minimum inhibitory concentration of the orally administered compound evaluated against Staphylococcus aureus HT-18 strain in mice; format: functional
[37] = system: Mus musculus; assay: Protective dose of orally administered compound against intraperitoneally-induced septicaemia model (Enterococci faecium D3HT7 strain ) in murine; format: functional; conditions: po, read-out: PD50; in short: as §4
[38] = system: Staphylococcus aureus; assay: Tested for in vitro antibacterial activity against Staphylococcus aureus 011 HT1 novobiocin resistance phenotype; format: functional
[39] = system: Staphylococcus epidermidis; assay: Tested for in vitro antibacterial activity against Staphylococcus epidermidis 012GO42 oxacillin resistance phenotype; format: functional
[40] = system: Mus musculus; assay: Protective dose of orally administered compound against intraperitoneally-induced septicaemia model (vancomycin resistant Enterococci faecium D3AP9 strain ) in murine; format: functional; conditions: po, read-out: PD50; in short: as §4
[41] = system: Enterococcus; assay: Minimum inhibitory concentration evaluated against enterococci species resistant to vancomycin and teicoplanin [17]*; format: functional
[42] = system: Staphylococcus aureus; assay: IC50 was determined for gyrase B of Staphylococcus aureus against novobiocin (0.5 mg/mL) as reference; IC50nov/IC50comp
[43] = system: Mus musculus; assay: Protective dose of orally administered compound against intraperitoneally-induced septicaemia model (Staphylococcus aureus HT18) in murine; format: functional; conditions: po, read-out: PD50; in short: as §4
[44] = system: pneumococci; assay: In vitro anti-streptococcal activity against pneumococci resistant to penicillin [29]* expressed as geometric mean; format: functional
[45] = Tested for bioavailability of the compound; format: ADME, organism-based; conditions: mouse, in vivo; in short: as §1
[46] = system: Enterococcus; assay: Minimum inhibitory concentration evaluated against enterococci species resistant to vancomycin [65]*; format: functional
[47] = system: Mus musculus; assay: Protective dose of orally administered compound against intraperitoneally-induced septicaemia model (Streptococcus pyogenes A1UC1 strain) in murine; conditions: po, read-out: PD50
[48] = system: Staphylococcus sp.; assay: In vitro anti-staphylococcal activity against Staphylococcus species resistant to ofloxacin [59]* expressed as geometric mean; format: functional; in short: as §3
[49] = system: Mus musculus; assay: Protective dose of orally administered compound against intraperitoneally-induced septicaemia model (Staphylococcus aureus HT-17 strain) in murine; format: functional; conditions: po, read-out: PD50; in short: as §4
[50] = system: Staphylococcus aureus; assay: Minimum inhibitory concentration of the orally administered compound evaluated against Staphylococcus aureus GR56 strain resistant to oxacillin in mice; format: functional
[51] = system: Enterococcus faecalis; assay: Minimum inhibitory concentration of the orally administered compound evaluated against Enterococci faecalis D2HT6 strain in mice; format: functional
[52] = system: Streptococcus sp.; assay: Minimum inhibitory concentration evaluated against Streptococci species [38]*; format: functional
[53] = system: Staphylococcus sp.; assay: In vitro anti-staphylococcal activity against Staphylococcus species [91]* expressed as geometric mean; format: functional
In short: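 Two-fold agar-dilution MICs (µg/mL) were run on a panel of staphylococcal isolates and summarised as the geometric mean across strains.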

[54] = system: Streptococcus sp.; assay: In vitro anti-streptococcal activity against Streptococci species [38]* expressed as geometric mean; format: functional
[55] = system: Staphylococcus aureus; assay: Tested for in vitro antibacterial activity against Staphylococcus aureus 011 GO64 ofloxacin oxacillin erythromycin resistance phenotype; format: functional

C#CCONC(=O)O[C@H]1[C@@H](O)[C@H](Oc2ccc3c(=O)c(/C(C)=N/OC)c(O)oc3c2C)OC2(CCCC2)[C@@H]1OC
MIC [1]: 0.6 µg/mL (≈ 1.07 µM)
half-life [2]: 2.5 h
ED50 [3]: 77 mg/kg
MIC90 [4]: 0.15 µg/mL (≈ 0.268 µM)
ED50 [5]: 32 mg/kg
MIC [6]: 0.15 µg/mL (≈ 0.268 µM)
Cmax [7]: 5400 ng/mL
MIC [8]: 0.15 µg/mL (≈ 0.268 µM)
MIC90 [9]: 1.2 µg/mL (≈ 2.14 µM)
MIC90 [10]: 0.15 µg/mL (≈ 0.268 µM)
Tmax [11]: 0.5 h
ED50 [12]: 27.7 mg/kg
MIC [13]: 0.15 µg/mL (≈ 0.268 µM)
MIC90 [14]: 1.2 µg/mL (≈ 2.14 µM)
MIC [15]: 0.15 µg/mL (≈ 0.268 µM)
ED50 [16]: 8.5 mg/kg
MIC90 [17]: 0.15 µg/mL (≈ 0.268 µM)
MIC90 [18]: 0.15 µg/mL (≈ 0.268 µM)
ED50 [19]: 10 mg/kg
MIC [20]: 0.3 µg/mL (≈ 0.535 µM)
MIC [21]: 0.6 µg/mL (≈ 1.07 µM)
MIC90 [22]: 0.3 µg/mL (≈ 0.535 µM)
GM [23]: 0.59
GM [24]: 0.097
MIC [25]: 0.15 µg/mL (≈ 0.268 µM)
ED50 [26]: 1 mg/kg
GM [27]: 0.26
GM [28]: 0.16
MIC [29]: 1.2 µg/mL (≈ 2.14 µM)
ED50 [30]: 40 mg/kg
MIC [31]: < 0.04 µg/mL
GM [32]: 0.081
MIC [33]: 0.08 µg/mL (≈ 0.143 µM)
MIC [34]: 0.15 µg/mL (≈ 0.268 µM)
ED50 [35]: 7.1 mg/kg
MIC [36]: < 0.04 µg/mL
ED50 [37]: 112 mg/kg
MIC [38]: 1.2 µg/mL (≈ 2.14 µM)
MIC [39]: < 0.04 µg/mL
ED50 [40]: 44 mg/kg
MIC90 [41]: 0.3 µg/mL (≈ 0.535 µM)
Ratio [42]: 2.6
ED50 [43]: 5.6 mg/kg
GM [44]: 0.12
bioavailability [45]: 62%
MIC90 [46]: 0.6 µg/mL (≈ 1.07 µM)
ED50 [47]: 37.6 mg/kg
GM [48]: 0.082
ED50 [49]: 2.8 mg/kg
MIC [50]: 0.08 µg/mL (≈ 0.143 µM)
MIC [51]: 0.3 µg/mL (≈ 0.535 µM)
MIC90 [52]: 1.2 µg/mL (≈ 2.14 µM)
GM [53]: 0.099
GM [54]: 0.47

C#CCONC(=O)O[C@H]1[C@@H](O)[C@H](Oc2ccc3c(=O)c(/C(C)=N/OC)c(O)oc3c2C)OC2(CCCCC2)[C@@H]1OC
MIC [55]: 0.15 µg/mL (≈ 0.261 µM)
MIC [6]: 0.6 µg/mL (≈ 1.04 µM)
MIC [8]: 0.15 µg/mL (≈ 0.261 µM)
MIC [31]: < 0.04 µg/mL
MIC [38]: 0.6 µg/mL (≈ 1.04 µM)
MIC [39]: < 0.04 µg/mL
Ratio [42]: 2.6

C#CCONC(=O)O[C@H]1[C@@H](O)[C@H](Oc2ccc3c(O)c(/C(C)=N/OC)c(=O)oc3c2C)O[C@@H](CC)[C@@H]1OC
MIC [55]: 0.6 µg/mL (≈ 1.12 µM)
MIC [6]: 2.5 µg/mL (≈ 4.68 µM)
MIC [8]: 40 µg/mL (≈ 74.8 µM)
MIC [31]: 0.3 µg/mL (≈ 0.561 µM)
MIC [38]: 20 µg/mL (≈ 37.4 µM)
MIC [39]: 0.3 µg/mL (≈ 0.561 µM)
Ratio [42]: 2.6

From ChEMBL document CHEMBL1133253, “Improved antibacterial activities of coumarin antibiotics bearing 5',5'-dialkylnoviose: biological activity of RU79115” (Bioorg Med Chem Lett, 2000)
